Reference: ChEMBL document CHEMBL2203123, “Synthesis and biological evaluation of some hydrazone derivatives as new anticandidal and anticancer agents” (Eur J Med Chem, 2012)
Converted amounts (≈) assume the structure as drawn.

How the values were obtained:
Salmonella typhimurium [1] = assay: Genotoxicity against Salmonella typhimurium TA98 assessed as fold increase in revertants at 0.625 mg/ml after 90 mins by Ames MPF test in absence of S9 fraction relative to baseline; type: toxicity, organism-based; conditions: salmonella enterica subsp. enterica serovar typhimurium, 1.5 h
Procedure, shortened: (§1)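 Ames MPF fluctuation test, TA98 and TA100: overnight cultures reincubated 90 min, then exposed 90 min at 37 °C to compounds at 0.156-5 mg/mL (in DMSO) with or without 4.5% v/v S9; indicator medium added, 48 wells per sample scored yellow after 48 h, triplicate. Fold over baseline = mean positive wells / (mean of DMSO control + 1 SD).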

Salmonella typhimurium [2] = assay: Genotoxicity against Salmonella typhimurium TA1535/pSK1002 assessed as growth factor ratio at 5 mg/ml by umuC assay in absence of S9 fraction; type: toxicity, organism-based; conditions: salmonella enterica subsp. enterica serovar typhimurium
Procedure, shortened: (§2)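 umuC Easy CS: TA1535/pSK1002 grown overnight in ampicillin TG medium at 37 °C, then exposed 2 h at 37 °C to compounds at 5, 2.5, 1.25, 0.63 mg/mL with or without S9. Diluted into fresh medium for 2 h growth (OD600), then β-galactosidase with ONPG 30 min at 28 °C, OD420. Positive controls 2-aminoanthracene (+S9), […] (−S9).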

Salmonella typhimurium [3] = assay: Genotoxicity against Salmonella typhimurium TA1535/pSK1002 assessed as growth factor ratio at 1.25 mg/ml by umuC assay in presence of S9 fraction; type: toxicity, organism-based; conditions: salmonella enterica subsp. enterica serovar typhimurium; procedure, shortened: as §2
A549 = assay: Cytotoxicity against human A549 cells after 24 hrs by XTT assay; type: functional, cell-based; conditions: A549, 24 h
Procedure, shortened: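 A549 cells in RPMI 1640 with 10% fetal calf serum, penicillin/streptomycin, 37 °C, 5% CO2; 20,000 cells/well seeded, after 24 h exposed to compounds at 0.00316 µM-10 mM for 24 h. XTT mitochondrial activity read at 480 nm (reference 680 nm) after 3 h; % inhibition per concentration, IC50 by non-linear regression.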

Salmonella typhimurium [4] = assay: Genotoxicity against Salmonella typhimurium TA100 assessed as fold increase in revertants at 5 mg/ml after 90 mins by Ames MPF test in presence of S9 fraction relative to baseline; type: toxicity, organism-based; conditions: salmonella enterica subsp. enterica serovar typhimurium, s9, 1.5 h; procedure, shortened: as §1
Salmonella typhimurium [5] = assay: Genotoxicity against Salmonella typhimurium TA1535/pSK1002 assessed as growth factor ratio at 1.25 mg/ml by umuC assay in absence of S9 fraction; type: toxicity, organism-based; conditions: salmonella enterica subsp. enterica serovar typhimurium; procedure, shortened: as §2
Salmonella typhimurium [6] = assay: Genotoxicity against Salmonella typhimurium TA98 assessed as fold increase in revertants at 0.625 mg/ml after 90 mins by Ames MPF test in presence of S9 fraction relative to baseline; type: toxicity, organism-based; conditions: salmonella enterica subsp. enterica serovar typhimurium, s9, 1.5 h; procedure, shortened: as §1
NIH3T3 = assay: Cytotoxicity against mouse NIH/3T3 cells after 24 hrs by XTT assay; type: cell-based; conditions: NIH3T3, 24 h
Procedure, shortened: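 Mouse NIH3T3 fibroblasts grown in DMEM with fetal calf serum, penicillin/streptomycin, 37 °C, 5% CO2; 20,000 cells/well, treated after 24 h with 0.00316 µM-10 mM compound for 24 h. Viability via XTT (3 h, OD 480 nm, reference 680 nm); % inhibition computed and IC50 fitted by non-linear regression.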

Salmonella typhimurium [7] = assay: Genotoxicity against Salmonella typhimurium TA98 assessed as fold increase in revertants at 2.5 mg/ml after 90 mins by Ames MPF test in absence of S9 fraction relative to baseline; type: toxicity, organism-based; conditions: salmonella enterica subsp. enterica serovar typhimurium, 1.5 h; procedure, shortened: as §1
Salmonella typhimurium [8] = assay: Genotoxicity against Salmonella typhimurium TA100 assessed as fold increase in revertants at 5 mg/ml after 90 mins by Ames MPF test in absence of S9 fraction relative to baseline; type: toxicity, organism-based; conditions: salmonella enterica subsp. enterica serovar typhimurium, 1.5 h; procedure, shortened: as §1
Salmonella typhimurium [9] = assay: Genotoxicity against Salmonella typhimurium TA100 assessed as fold increase in revertants at 1.25 mg/ml after 90 mins by Ames MPF test in absence of S9 fraction relative to baseline; type: toxicity, organism-based; conditions: salmonella enterica subsp. enterica serovar typhimurium, 1.5 h; procedure, shortened: as §1
Candida parapsilosis = assay: Antifungal activity against Candida parapsilosis NRRL Y-12696 after 24 hrs by microdilution susceptibility assay; type: functional; conditions: Lodderomyces parapsilosis, NRRL Y-12696, 24 h
Procedure, shortened: (§3)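 Broth microdilution in Mueller Hinton Broth, compounds from DMSO stocks diluted serially; inocula standardized to 10^6 CFU/mL (McFarland 0.5) from overnight MHB cultures. Plates held 37 °C for 24 h; MIC taken as first well without turbidity, aided by 1% tetrazolium violet added for 3 h at 37 °C. Ketoconazole reference.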

Cyberlindnera jadinii = assay: Antifungal activity against Candida utilis NRRL Y-900 after 24 hrs by microdilution susceptibility assay; type: functional; conditions: Williopsis jadinii, NRRL Y-900, 24 h; procedure, shortened: as §3
Salmonella typhimurium [10] = assay: Genotoxicity against Salmonella typhimurium TA98 assessed as fold increase in revertants at 5 mg/ml after 90 mins by Ames MPF test in presence of S9 fraction relative to baseline; type: toxicity, organism-based; conditions: salmonella enterica subsp. enterica serovar typhimurium, s9, 1.5 h; procedure, shortened: as §1
Candida albicans = assay: Antifungal activity against Candida albicans clinical isolate after 24 hrs by microdilution susceptibility assay; type: functional; procedure, shortened: as §3
[11] = Genotoxicity against Salmonella typhimurium TA1535/pSK1002 assessed as induction ratio at 2.5 mg/ml by umuC assay in absence of S9 fraction; type: toxicity, organism-based; conditions: salmonella enterica subsp. enterica serovar typhimurium, Salmonella typhimurium TA1535/pSK1002 without S9 fraction; procedure, shortened: as §2
Salmonella typhimurium [12] = assay: Genotoxicity against Salmonella typhimurium TA1535/pSK1002 assessed as growth factor ratio at 0.63 mg/ml by umuC assay in presence of S9 fraction; type: toxicity, organism-based; conditions: salmonella enterica subsp. enterica serovar typhimurium; procedure, shortened: as §2
[13] = Genotoxicity against Salmonella typhimurium TA1535/pSK1002 assessed as induction ratio at 1.25 mg/ml by umuC assay in presence of S9 fraction; type: toxicity, organism-based; conditions: salmonella enterica subsp. enterica serovar typhimurium, Salmonella typhimurium TA1535/pSK1002 with S9 fraction; procedure, shortened: as §2
[14] = Genotoxicity against Salmonella typhimurium TA1535/pSK1002 assessed as induction ratio at 5 mg/ml by umuC assay in presence of S9 fraction; type: toxicity, organism-based; conditions: salmonella enterica subsp. enterica serovar typhimurium, Salmonella typhimurium TA1535/pSK1002 with S9 fraction; procedure, shortened: as §2
Salmonella typhimurium [15] = assay: Genotoxicity against Salmonella typhimurium TA100 assessed as fold increase in revertants at 0.156 mg/ml after 90 mins by Ames MPF test in absence of S9 fraction relative to baseline; type: toxicity, organism-based; conditions: salmonella enterica subsp. enterica serovar typhimurium, 1.5 h; procedure, shortened: as §1
Salmonella typhimurium [16] = assay: Genotoxicity against Salmonella typhimurium TA100 assessed as fold increase in revertants at 2.5 mg/ml after 90 mins by Ames MPF test in presence of S9 fraction relative to baseline; type: toxicity, organism-based; conditions: salmonella enterica subsp. enterica serovar typhimurium, s9, 1.5 h; procedure, shortened: as §1

| SMILES | MIC (Candida parapsilosis) | MIC (Cyberlindnera jadinii) | MIC (Candida albicans) | fold change (FC) (Salmonella typhimurium [1]) | Ratio (Salmonella typhimurium [2]) | Ratio (Salmonella typhimurium [3]) | IC50 (A549) | fold change (FC) (Salmonella typhimurium [4]) | Ratio (Salmonella typhimurium [5]) | fold change (FC) (Salmonella typhimurium [6]) | IC50 (NIH3T3) | fold change (FC) (Salmonella typhimurium [7]) | fold change (FC) (Salmonella typhimurium [8]) | fold change (FC) (Salmonella typhimurium [9]) | fold change (FC) (Salmonella typhimurium [10]) | fold induction at 2.5 mg/ml [11] | Ratio (Salmonella typhimurium [12]) | fold induction at 1.25 mg/ml [13] | fold induction at 5 mg/ml [14] | fold change (FC) (Salmonella typhimurium [15]) | further results |
| --- | --- | --- | --- | --- | --- | --- | --- | --- | --- | --- | --- | --- | --- | --- | --- | --- | --- | --- | --- | --- | --- |
| Cn1nnnc1SCC(=O)N/N=C/c1ccc(O)cc1 | 1000 µg/mL (≈ 3420 µM) | 500 µg/mL (≈ 1710 µM) | 500 µg/mL (≈ 1710 µM) | 0.13 | 2.049 | 1.277 | > 10000 µM | 0.82 | 1.098 | 0.32 | 632 µM | 0.13 | 0 | 0.91 | 0.63 | 0.979 | 1.13 | 0.699 | 0.419 | 0.66 | fold change (FC) (Salmonella typhimurium [16]): 0.63 |
| Cn1nnnc1SCC(=O)N/N=C/c1ccccc1[N+](=O)[O-] | 500 µg/mL (≈ 1560 µM) | 250 µg/mL (≈ 778 µM) | 500 µg/mL (≈ 1560 µM) | 1.47 | 1.281 | 0.879 | 1600 µM | 1.7 | 1.022 | 1.78 | 2020 µM | 1.96 | 1.33 | 1.33 | 1.11 | 1.63 | 0.969 | 1.18 | 1.19 | 1.67 | fold change (FC) (Salmonella typhimurium [16]): 2.2 |
| Cn1nnnc1SCC(=O)N/N=C/c1ccccc1F | 1000 µg/mL (≈ 3400 µM) | 125 µg/mL (≈ 425 µM) | 125 µg/mL (≈ 425 µM) | 0.64 | 3.877 | 1.163 | 9000 µM | 0.58 | 1.084 | 1 | 2000 µM | 0.95 | 0.17 | 0.29 | 1.14 | 0.779 | 0.935 | 0.548 | 0.284 | 0.23 | fold change (FC) (Salmonella typhimurium [16]): 0.95 |

The remaining compounds from weak to strong by MIC (Candida parapsilosis), led by results:

| MIC (Candida parapsilosis) | MIC (Cyberlindnera jadinii) | MIC (Candida albicans) | SMILES | fold change (FC) (Salmonella typhimurium [1]) | Ratio (Salmonella typhimurium [2]) | Ratio (Salmonella typhimurium [3]) | IC50 (A549) | fold change (FC) (Salmonella typhimurium [4]) | Ratio (Salmonella typhimurium [5]) | fold change (FC) (Salmonella typhimurium [6]) | IC50 (NIH3T3) | fold change (FC) (Salmonella typhimurium [7]) | fold change (FC) (Salmonella typhimurium [8]) | fold change (FC) (Salmonella typhimurium [9]) | fold change (FC) (Salmonella typhimurium [10]) | fold induction at 2.5 mg/ml [11] | Ratio (Salmonella typhimurium [12]) | fold induction at 1.25 mg/ml [13] | fold induction at 5 mg/ml [14] | fold change (FC) (Salmonella typhimurium [15]) | further results |
| --- | --- | --- | --- | --- | --- | --- | --- | --- | --- | --- | --- | --- | --- | --- | --- | --- | --- | --- | --- | --- | --- |
| 500 µg/mL (≈ 1570 µM) | 125 µg/mL (≈ 391 µM) | 125 µg/mL (≈ 391 µM) | CN(C)c1ccc(/C=N/NC(=O)CSc2nnnn2C)cc1 | 1.59 | 2.781 | 1.538 | 100 µM | 0.26 | 1.191 | 1 | 316 µM | 0 | 0.81 | 1 | 0.86 | 0.88 | 1.268 | 0.67 | 0.379 | 1.9 | fold change (FC) (Salmonella typhimurium [16]): 0.15 |
| 250 µg/mL (≈ 816 µM) | 250 µg/mL (≈ 816 µM) | 500 µg/mL (≈ 1630 µM) | COc1ccc(/C=N/NC(=O)CSc2nnnn2C)cc1 | 0.65 | 1.99 | 1.294 | > 10000 µM | 0.5 | 1.137 | 0.32 | > 10000 µM | 0.33 | 0.5 | 0.2 | 0.84 | 1.04 | 1.117 | 0.769 | 0.568 | 0.7 | fold change (FC) (Salmonella typhimurium [16]): 0.62 |
